Data set [1] relates to Schistosoma mansoni. In words: Antischistosomal activity against Schistosoma mansoni assessed as parasite killing after 2 hrs. In kind it is functional, organism-based. The essentials:
(§1)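 Cultured ex vivo worms were exposed to 10 μM compound. Worm effects were scored by visual examination at time points over a 72 h time-course.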

The subject of data set [2] is Schistosoma mansoni. In words: Antischistosomal activity against Schistosoma mansoni assessed as parasite killing after 4 hrs. The format is functional. In short, it runs like this: as §1
Data set [3] relates to Schistosoma mansoni. In words: Antischistosomal activity against Schistosoma mansoni assessed as induction of parasite mortality after 8 hrs. In kind it is functional. Details: concentration or dose not given beside the values. In short, it runs like this:
as §1

In data set [4] the test system is Schistosoma mansoni. In words: Antischistosomal activity against Schistosoma mansoni assessed as induction of parasite mortality after 16 hrs. In kind it is functional. Details: concentration or dose not given beside the values. In short, it runs like this: as §1
Data set [5] concerns Schistosoma mansoni. In words: Antischistosomal activity against Schistosoma mansoni assessed as induction of parasite mortality after 24 hrs. The format is functional. Details: concentration or dose not given beside the values. In short, it runs like this: as §1
In data set [6] the test system is Schistosoma mansoni. In words: Antischistosomal activity against Schistosoma mansoni assessed as induction of parasite sluggish movement after 48 hrs. In kind it is functional, organism-based. In short, it runs like this:
as §1

Data set [7] relates to Schistosoma mansoni. The experiment in a line: Antischistosomal activity against Schistosoma mansoni assessed as induction of parasite mortality after 72 hrs. The format is functional. Details: concentration or dose not given beside the values. The essentials:
as §1

Data set [8] can be described thus: Induction of nitric oxide release at 10 uM in presence of Schistosoma mansoni recombinant TGR. The format is functional.
Data set [9] can be described thus: Induction of nitric oxide release at 10 uM in presence of Schistosoma mansoni recombinant TGR and NADPH. The format is functional.
Data set [10] can be described thus: Induction of nitric oxide release at 10 uM in presence of cysteine. The format is physicochemical.
Data set [11] deals with T1, Glutathione reductase, mitochondrial (Homo sapiens, UniProt P00390).
T1 sequence (P00390 whole entry): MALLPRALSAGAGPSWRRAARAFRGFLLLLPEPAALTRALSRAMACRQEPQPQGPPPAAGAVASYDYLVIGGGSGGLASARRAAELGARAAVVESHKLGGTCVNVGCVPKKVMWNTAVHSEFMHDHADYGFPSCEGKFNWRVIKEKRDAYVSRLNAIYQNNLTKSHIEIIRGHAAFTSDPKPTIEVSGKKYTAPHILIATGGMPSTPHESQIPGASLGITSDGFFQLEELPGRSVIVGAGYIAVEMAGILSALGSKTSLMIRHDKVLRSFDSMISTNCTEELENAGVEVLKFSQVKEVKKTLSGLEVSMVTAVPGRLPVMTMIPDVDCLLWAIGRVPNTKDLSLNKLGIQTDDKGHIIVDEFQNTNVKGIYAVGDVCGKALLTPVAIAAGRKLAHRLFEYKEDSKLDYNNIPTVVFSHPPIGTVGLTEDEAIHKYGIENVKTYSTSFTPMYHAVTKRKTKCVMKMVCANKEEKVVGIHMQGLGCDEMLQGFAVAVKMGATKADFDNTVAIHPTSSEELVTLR
The experiment in a line: Inhibition of human recombinant GR after 15 mins in presence of NADPH.

Data set [12] concerns the target T2, Thioredoxin reductase 1, cytoplasmic (Rattus norvegicus, UniProt O89049).
T2 sequence (O89049 whole entry): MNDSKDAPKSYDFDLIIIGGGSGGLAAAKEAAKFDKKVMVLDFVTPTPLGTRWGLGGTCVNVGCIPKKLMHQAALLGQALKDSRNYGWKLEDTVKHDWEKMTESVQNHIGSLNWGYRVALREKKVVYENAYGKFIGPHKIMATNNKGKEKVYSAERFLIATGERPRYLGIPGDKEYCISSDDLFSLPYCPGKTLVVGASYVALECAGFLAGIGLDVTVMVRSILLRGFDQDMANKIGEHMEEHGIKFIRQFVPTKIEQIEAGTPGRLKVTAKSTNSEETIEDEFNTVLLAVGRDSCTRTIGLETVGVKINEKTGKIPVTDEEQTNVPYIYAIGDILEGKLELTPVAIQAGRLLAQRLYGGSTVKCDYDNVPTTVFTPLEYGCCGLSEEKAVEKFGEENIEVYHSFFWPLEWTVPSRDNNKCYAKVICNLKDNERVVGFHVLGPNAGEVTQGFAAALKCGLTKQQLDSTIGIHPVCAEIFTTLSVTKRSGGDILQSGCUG
The experiment in a line: Inhibition of rat recombinant TrxR1 after 10 mins.

A short description of data set [13]: Reactivity with cysteine at 0.1 mM in 0.1M phosphate buffer assessed as amount of compound unreacted by HPLC.
Data set [14] has as its system Schistosoma mansoni. The experiment in a line: Antischistosomal activity against Schistosoma mansoni assessed as induction of parasite mortality after 48 hrs. The format is functional. Details: concentration or dose not given beside the values. The essentials:
as §1

In data set [15] the test system is Schistosoma mansoni. The experiment in a line: Antischistosomal activity against Schistosoma mansoni assessed as induction of parasite curling after 8 hrs. In kind it is functional, organism-based. In short, it runs like this: as §1
In data set [16] the test system is Schistosoma mansoni. The experiment in a line: Antischistosomal activity against Schistosoma mansoni assessed as induction of parasite sluggish movement after 4 hrs. In kind it is functional, organism-based. In short, it runs like this:
as §1

Data set [17] is described as follows: Solubility by quantitative nitrogen detection based method.
The nature of data set [18]: Distribution coefficient, log D of the compound. The conditions noted are these: octanol/water.
The test system of data set [19] is Caco-2. The experiment in a line: Apparent permeability from apical to basolateral side of human Caco-2 cells. In general terms: Passage across Caco-2 layers is used to estimate intestinal permeability.
Data set [20] deals with Caco-2. The experiment in a line: Apparent permeability from basolateral to apical side of human Caco-2 cells.
The nature of data set [21]: Metabolic stability in human liver microsomes assessed as compound remaining over 60 mins in presence of NADPH. The format is ADME, Microsome. The conditions noted are these: read-out: Stability. A general note: Liver microsomes are a subcellular fraction often used to study metabolism.
The nature of data set [22]: Metabolic stability in human liver microsomes assessed as compound remaining over 60 mins in absence of NADPH. In kind it is ADME, Microsome. Particulars: read-out: Stability.
In a further data set the target is hERG (KCNH2) (Homo sapiens, UniProt Q12809). In words: Inhibition of human ERG expressed in HEK293 cells at 10 uM by fast patch clamp method. Particulars: HEK293 cells expressing human ERG.
hERG (KCNH2), sequence (Q12809 whole entry): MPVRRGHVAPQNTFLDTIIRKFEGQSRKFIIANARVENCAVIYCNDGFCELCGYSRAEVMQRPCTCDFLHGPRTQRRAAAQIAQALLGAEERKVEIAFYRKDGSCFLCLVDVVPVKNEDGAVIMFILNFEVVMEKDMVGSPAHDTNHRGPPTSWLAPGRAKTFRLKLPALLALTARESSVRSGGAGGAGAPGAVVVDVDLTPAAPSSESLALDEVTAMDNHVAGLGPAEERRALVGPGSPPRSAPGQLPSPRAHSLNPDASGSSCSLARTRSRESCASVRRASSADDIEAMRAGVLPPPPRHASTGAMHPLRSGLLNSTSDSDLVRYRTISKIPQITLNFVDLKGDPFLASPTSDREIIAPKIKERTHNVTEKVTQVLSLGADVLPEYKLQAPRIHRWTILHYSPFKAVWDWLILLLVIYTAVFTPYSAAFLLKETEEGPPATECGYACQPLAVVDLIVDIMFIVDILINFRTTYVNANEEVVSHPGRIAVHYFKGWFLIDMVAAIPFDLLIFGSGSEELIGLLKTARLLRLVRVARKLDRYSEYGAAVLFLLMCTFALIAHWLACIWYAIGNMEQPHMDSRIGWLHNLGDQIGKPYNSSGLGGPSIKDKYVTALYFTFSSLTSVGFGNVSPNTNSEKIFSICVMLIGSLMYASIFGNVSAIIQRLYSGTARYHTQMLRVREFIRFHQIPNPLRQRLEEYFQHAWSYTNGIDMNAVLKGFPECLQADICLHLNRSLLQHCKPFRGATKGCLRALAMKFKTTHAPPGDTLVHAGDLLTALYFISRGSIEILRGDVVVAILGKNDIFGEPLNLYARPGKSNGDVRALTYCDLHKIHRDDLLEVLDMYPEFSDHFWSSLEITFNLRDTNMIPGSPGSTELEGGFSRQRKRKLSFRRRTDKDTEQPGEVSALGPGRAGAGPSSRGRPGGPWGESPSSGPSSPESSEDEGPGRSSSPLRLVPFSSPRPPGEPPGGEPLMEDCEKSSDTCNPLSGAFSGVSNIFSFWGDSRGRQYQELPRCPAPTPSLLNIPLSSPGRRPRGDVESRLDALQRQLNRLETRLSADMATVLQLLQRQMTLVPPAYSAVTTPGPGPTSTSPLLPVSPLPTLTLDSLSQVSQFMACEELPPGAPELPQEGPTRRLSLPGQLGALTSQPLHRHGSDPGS
Data set [23] deals with Schistosoma mansoni. In words: Antischistosomal activity against Schistosoma mansoni assessed as induction of parasite sluggish movement after 24 hrs. The format is functional, organism-based. The essentials: as §1

In brackets after ≈: the same amount, converted by molar mass. Activity calls are given as the source filed them. The calls are words filed in the database; no cut-off is given here.

The values below come from ChEMBL document CHEMBL1155233, “Structure mechanism insights and the role of nitric oxide donation guide the development of oxadiazole-2-oxides as therapeutic agents against schistosomiasis” (J Med Chem, 2009).

Usually IC50 stands for the concentration needed to halve the response being measured. Consider `Cc1c(-c2ccccc2)no[n+]1[O-]`, for which the result (with Schistosoma mansoni [1]; in the data set on Schistosoma mansoni [2]; in the data set with Schistosoma mansoni [3]; in the data set with Schistosoma mansoni [4]; with Schistosoma mansoni [5]; in data set [13]) was inactive. Also, the outcome in the data set with Schistosoma mansoni [6] was Active. Besides, the Activity with Schistosoma mansoni [7] is 5%; in data set [8], less than 1%; in data set [9], less than 1%; in data set [10] it was 2%. Also, the 50% inhibitory concentration (IC50) in data set [11] was greater than 50 µM; in data set [12], greater than 400 µM.

Turning to `N#Cc1c(-c2ccc(F)c(Br)c2)no[n+]1[O-]`, the result in the data set on Schistosoma mansoni [1] and in the data set with Schistosoma mansoni [2] was inactive. Also, the outcome in the data set with Schistosoma mansoni [4] and with Schistosoma mansoni [15] was Active. Further, the Activity in the data set with Schistosoma mansoni [5] came to 5%; in the data set on Schistosoma mansoni [14], 75%; in the data set with Schistosoma mansoni [7], 100%; in [8], 2%; in data set [9], 19%; in [10], 69%. Besides, the IC50 in data set [11] is greater than 50 µM; in data set [12], 250 µM.

Broadly, the solubility is the concentration that dissolves in the medium under given conditions. The term logD denotes lipophilicity at a set pH, counting ionised and neutral species. What is called Papp is a coefficient for how fast a substance crosses the barrier. The inhibition is how much of the control response was suppressed. `N#Cc1c(-c2ccc(Br)cc2)no[n+]1[O-]`: the outcome in the data set on Schistosoma mansoni [1] was inactive. The Activity in the data set with Schistosoma mansoni [3] is 39%; in the data set on Schistosoma mansoni [4] it was 60%; in the data set on Schistosoma mansoni [5], 100%; in the data set with Schistosoma mansoni [14], 100%; with Schistosoma mansoni [7], 100%; in data set [8], 4%. Further, the Activity in data set [9] amounted to 19%; in data set [10] it was 68%. Moreover, the result in the data set on Schistosoma mansoni [16] was Active. Moreover, the IC50 in data set [11] is greater than 50 µM; in [12], 250 µM. The amount in solution in data set [17] (solubility) came to 18.6 µM (≈ 4.95 µg/mL). For the same molecule, the logD in [18] is recorded as 3.1. In addition, the Papp in the data set on Caco-2 [19] worked out at 7.9 ×10⁻⁶ cm/s; with Caco-2 [20], 4.8 ×10⁻⁶ cm/s. The results for the remaining at 1 h in data set [21] and in data set [22] were 10% and 67%, respectively. Testing at 10 µM on hERG (KCNH2) gave an inhibition of 5.5%.

For the molecule `O=Cc1c(-c2ccccc2)no[n+]1[O-]`, the result in the data set with Schistosoma mansoni [1], with Schistosoma mansoni [2], in the data set with Schistosoma mansoni [3] and with Schistosoma mansoni [4] was inactive. Also, the result with Schistosoma mansoni [23] was Active. For the same molecule, the Activity was 3% in the data set on Schistosoma mansoni [14]; 5% in the data set on Schistosoma mansoni [7]; 1% in data set [8]; 7% in data set [9]; 9% in [10]. The IC50 is 35.2 µM in [11] and less than 12.5 µM in data set [12].
